Measurements as given in ChEMBL document CHEMBL4359813, “Synthesis and antimycobacterial activity of imidazo[1,2-b][1,2,4,5]tetrazines” (2019).
Converted amounts (≈) assume the structure as drawn. The source made the active and inactive calls. No cut-off for these calls is given here.

Columns and labels:
[1] = test system: Mycolicibacterium smegmatis MC2 155; test: Inhibition of STPK in Mycobacterium smegmatis MC2 155 expressing aminoglycoside phophotransferase-8 assessed as growth inhibition at 50 nmol/disk after 18 hrs in presence of kanamycin by paper disk method
[2] = test system: Mycobacterium tuberculosis; test: Antimycobacterial activity against Mycobacterium tuberculosis H37Rv in liquid medium; format: functional
Summary of the method: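 M. tuberculosis H37Rv; MIC determined in liquid medium on the automated Bactec MGIT 960 system.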

[3] = test system: Mycolicibacterium smegmatis; test: Antimycobacterial activity against Mycobacterium smegmatis MC2 155 in liquid medium after 48 hrs by two-fold serial dilution method; format: functional; settings: MC2 155, 48 h
Summary of the method: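 M. smegmatis mc2 155 grown overnight in Lemco-Tw broth, diluted 1:200 in fresh broth. […] Top wells could carry 4% DMSO. Incubated 48 h at 37 °C with shaking at 250 rpm. MIC is the lowest concentration with no visible growth.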

[4] = test system: Mycolicibacterium smegmatis; test: Antimycobacterial activity against Mycobacterium smegmatis MC2 155 in solid medium by two-fold serial dilution method; format: functional
Summary of the method: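 M290 soybean-casein agar plates carried two-fold compound dilutions, 8–64 or 8–128 µg/ml, some with extra 20 or 25 µg/ml plates.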

[5] = test system: Mycolicibacterium smegmatis; test: Antimycobacterial activity against Mycobacterium smegmatis atR9 in liquid medium after 48 hrs by two-fold serial dilution method; format: functional; settings: atR9, 48 h
Summary of the method: (§1)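 M. smegmatis resistant mutants were isolated on M290 agar containing 3.5-4× MIC of the test compound at 30°C and resistance was reconfirmed. MIC was then run in Lemco-Tw broth (Tween-80 0.05%). An overnight culture was diluted 1:200, and two-fold serial dilutions in DMSO were added. Plates were incubated at 37°C and 250 rpm for 48 h. MIC was read as the lowest concentration with no visible growth.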

[6] = test system: Mycolicibacterium smegmatis; test: Antimycobacterial activity against Mycobacterium smegmatis atR14 in liquid medium after 48 hrs by two-fold serial dilution method; format: functional; settings: atR14, 48 h; summary of the method: as §1
[7] = test system: Mycolicibacterium smegmatis; test: Antimycobacterial activity against Mycobacterium smegmatis atR17 in liquid medium after 48 hrs by two-fold serial dilution method; format: functional; settings: atR17, 48 h; summary of the method: as §1
[8] = test system: Mycolicibacterium smegmatis; test: Antimycobacterial activity against Mycobacterium smegmatis atR19 in liquid medium after 48 hrs by two-fold serial dilution method; format: functional; settings: atR19, 48 h; summary of the method: as §1
[9] = test system: Mycolicibacterium smegmatis; test: Antimycobacterial activity against Mycobacterium smegmatis atR1 in liquid medium after 48 hrs by two-fold serial dilution method; format: functional; settings: atR1, 48 h; summary of the method: as §1
[10] = test system: Mycolicibacterium smegmatis; test: Antimycobacterial activity against Mycobacterium smegmatis atR8 in liquid medium after 48 hrs by two-fold serial dilution method; format: functional; settings: atR8, 48 h; summary of the method: as §1
[11] = test system: Mycolicibacterium smegmatis; test: Antimycobacterial activity against Mycobacterium smegmatis atR10 in liquid medium after 48 hrs by two-fold serial dilution method; format: functional; settings: atR10, 48 h; summary of the method: as §1
[12] = test system: Mycolicibacterium smegmatis; test: Antimycobacterial activity against Mycobacterium smegmatis atR11 in liquid medium after 48 hrs by two-fold serial dilution method; format: functional; settings: atR11, 48 h; summary of the method: as §1
[13] = test system: Mycolicibacterium smegmatis; test: Antimycobacterial activity against Mycobacterium smegmatis atR33 in liquid medium after 48 hrs by two-fold serial dilution method; format: functional; settings: atR33, 48 h; summary of the method: as §1
[14] = test system: Mycolicibacterium smegmatis; test: Antimycobacterial activity against Mycobacterium smegmatis atR37 in liquid medium after 48 hrs by two-fold serial dilution method; format: functional; settings: atR37, 48 h; summary of the method: as §1
[15] = test system: Mycolicibacterium smegmatis; test: Antimycobacterial activity against Mycobacterium smegmatis atR40 in liquid medium after 48 hrs by two-fold serial dilution method; format: functional; settings: atR40, 48 h; summary of the method: as §1
[16] = test system: Mycolicibacterium smegmatis; test: Antimycobacterial activity against Mycobacterium smegmatis atR2 in liquid medium after 48 hrs by two-fold serial dilution method; format: functional; settings: atR2, 48 h; summary of the method: as §1
[17] = test system: Mycolicibacterium smegmatis; test: Antimycobacterial activity against Mycobacterium smegmatis atR1 assessed as decrease in drug resistance development at 300 nmol/disc after 2 to 3 days by paper disc method; format: functional, organism-based
Summary of the method: (§2)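 Mutant M. smegmatis strains were grown in Middlebrook 7H9/OADC/Tween/glycerol to OD600 1.2. Cultures were diluted 1:9:10 (culture:water:M290) and overlaid on M290 agar. Commercial or impregnated paper discs were applied and plates incubated 2–3 days at 37 °C. Inhibition halos were measured to 1 mm, run in triplicate, mean ± SD.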

[18] = test system: Mycolicibacterium smegmatis; test: Antimycobacterial activity against Mycobacterium smegmatis atR2 assessed as decrease in drug resistance development at 300 nmol/disc after 2 to 3 days by paper disc method; format: functional, organism-based; summary of the method: as §2
[19] = test system: Mycolicibacterium smegmatis; test: Antimycobacterial activity against Mycobacterium smegmatis atR11 assessed as decrease in drug resistance development at 300 nmol/disc after 2 to 3 days by paper disc method; format: functional, organism-based; summary of the method: as §2
[20] = test system: Mycolicibacterium smegmatis; test: Antimycobacterial activity against Mycobacterium smegmatis atR8 assessed as decrease in drug resistance development at 300 nmol/disc after 2 to 3 days by paper disc method; format: functional, organism-based
Summary of the method: (§3)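 Drug-resistant M. smegmatis mc2 155 mutants, isolated on M290 agar with 3.5-4× MIC of compound and resistance re-confirmed, grown in Middlebrook 7H9 (OADC, 0.1% Tween-80, 0.4% glycerol) to OD600 1.2. Diluted 1:9:10 culture:water:M290 and poured as top layer on M290 agar. Impregnated paper discs applied; 37 °C for 2–3 days. Halos measured to nearest 1 mm; triplicates, mean ± SD versus control strain.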

[21] = test system: Mycolicibacterium smegmatis; test: Antimycobacterial activity against Mycobacterium smegmatis atR10 assessed as decrease in drug resistance development at 300 nmol/disc after 2 to 3 days by paper disc method; format: functional, organism-based; summary of the method: as §2
[22] = test system: Mycolicibacterium smegmatis; test: Antimycobacterial activity against Mycobacterium smegmatis atR14 assessed as decrease in drug resistance development at 300 nmol/disc after 2 to 3 days by paper disc method; format: functional, organism-based; summary of the method: as §2
[23] = test system: Mycolicibacterium smegmatis; test: Antimycobacterial activity against Mycobacterium smegmatis atR17 assessed as decrease in drug resistance development at 300 nmol/disc after 2 to 3 days by paper disc method; format: functional, organism-based; summary of the method: as §2
[24] = test system: Mycolicibacterium smegmatis; test: Antimycobacterial activity against Mycobacterium smegmatis atR19 assessed as decrease in drug resistance development at 300 nmol/disc after 2 to 3 days by paper disc method; format: functional, organism-based; summary of the method: as §2
[25] = test system: Mycolicibacterium smegmatis; test: Antimycobacterial activity against Mycobacterium smegmatis atR33 assessed as decrease in drug resistance development at 300 nmol/disc after 2 to 3 days by paper disc method; format: functional, organism-based; summary of the method: as §2
[26] = test system: Mycolicibacterium smegmatis; test: Antimycobacterial activity against Mycobacterium smegmatis atR37 assessed as decrease in drug resistance development at 300 nmol/disc after 2 to 3 days by paper disc method; format: functional, organism-based; summary of the method: as §3
[27] = test system: Mycolicibacterium smegmatis; test: Antimycobacterial activity against Mycobacterium smegmatis atR40 assessed as decrease in drug resistance development at 300 nmol/disc after 2 to 3 days by paper disc method; format: functional, organism-based; summary of the method: as §3
[28] = test system: Mycolicibacterium smegmatis MC2 155; test: Inhibition of STPK in Mycobacterium smegmatis MC2 155 expressing aminoglycoside phophotransferase-8 assessed as growth inhibition at 5 nmol/disk after 18 hrs in presence of kanamycin by paper disk method
[29] = test system: Mycolicibacterium smegmatis; test: Antimycobacterial activity against Mycobacterium smegmatis atR1 assessed as decrease in drug resistance development at 40 nmol/disc after 2 to 3 days by paper disc method; format: functional, organism-based; summary of the method: as §2
[30] = test system: Mycolicibacterium smegmatis; test: Antimycobacterial activity against Mycobacterium smegmatis atR2 assessed as decrease in drug resistance development at 40 nmol/disc after 2 to 3 days by paper disc method; format: functional, organism-based; summary of the method: as §2
[31] = test system: Mycolicibacterium smegmatis; test: Antimycobacterial activity against Mycobacterium smegmatis atR11 assessed as decrease in drug resistance development at 40 nmol/disc after 2 to 3 days by paper disc method; format: functional, organism-based; summary of the method: as §2
[32] = test system: Mycolicibacterium smegmatis; test: Antimycobacterial activity against Mycobacterium smegmatis atR8 assessed as decrease in drug resistance development at 40 nmol/disc after 2 to 3 days by paper disc method; format: functional, organism-based; summary of the method: as §3
[33] = test system: Mycolicibacterium smegmatis; test: Antimycobacterial activity against Mycobacterium smegmatis atR10 assessed as decrease in drug resistance development at 40 nmol/disc after 2 to 3 days by paper disc method; format: functional, organism-based; summary of the method: as §2
[34] = test system: Mycolicibacterium smegmatis; test: Antimycobacterial activity against Mycobacterium smegmatis atR14 assessed as decrease in drug resistance development at 40 nmol/disc after 2 to 3 days by paper disc method; format: functional, organism-based; summary of the method: as §2
[35] = test system: Mycolicibacterium smegmatis; test: Antimycobacterial activity against Mycobacterium smegmatis atR17 assessed as decrease in drug resistance development at 40 nmol/disc after 2 to 3 days by paper disc method; format: functional, organism-based; summary of the method: as §2
[36] = test system: Mycolicibacterium smegmatis; test: Antimycobacterial activity against Mycobacterium smegmatis atR19 assessed as decrease in drug resistance development at 40 nmol/disc after 2 to 3 days by paper disc method; format: functional, organism-based; summary of the method: as §2
[37] = test system: Mycolicibacterium smegmatis; test: Antimycobacterial activity against Mycobacterium smegmatis atR33 assessed as decrease in drug resistance development at 40 nmol/disc after 2 to 3 days by paper disc method; format: functional, organism-based; summary of the method: as §2
[38] = test system: Mycolicibacterium smegmatis; test: Antimycobacterial activity against Mycobacterium smegmatis atR37 assessed as decrease in drug resistance development at 40 nmol/disc after 2 to 3 days by paper disc method; format: functional, organism-based; summary of the method: as §3
[39] = test system: Mycolicibacterium smegmatis; test: Antimycobacterial activity against Mycobacterium smegmatis atR40 assessed as decrease in drug resistance development at 40 nmol/disc after 2 to 3 days by paper disc method; format: functional, organism-based; summary of the method: as §3
[40] = test system: Mycolicibacterium smegmatis; test: Antimycobacterial activity against Mycobacterium smegmatis atR8 assessed as decrease in drug resistance development at 200 nmol/disc after 2 to 3 days by paper disc method; format: functional, organism-based; summary of the method: as §3
[41] = test system: Mycolicibacterium smegmatis; test: Antimycobacterial activity against Mycobacterium smegmatis atR9 assessed as decrease in drug resistance development at 200 nmol/disc after 2 to 3 days by paper disc method; format: functional, organism-based; summary of the method: as §3
[42] = test system: Mycolicibacterium smegmatis; test: Antimycobacterial activity against Mycobacterium smegmatis atR10 assessed as decrease in drug resistance development at 200 nmol/disc after 2 to 3 days by paper disc method; format: functional, organism-based; summary of the method: as §2
[43] = test system: Mycolicibacterium smegmatis; test: Antimycobacterial activity against Mycobacterium smegmatis atR17 assessed as decrease in drug resistance development at 200 nmol/disc after 2 to 3 days by paper disc method; format: functional, organism-based; summary of the method: as §2

Structure (SMILES)	inhibition zone (IZ) [1] [mm]	MIC [2] [µM]	MIC [3] [µM]	MIC [4] [µM]	MIC [5] [mg/L]	MIC [6] [mg/L]	MIC [7] [mg/L]	MIC [8] [mg/L]	MIC [9] [mg/L]	MIC [10] [mg/L]	MIC [11] [mg/L]	MIC [12] [mg/L]	MIC [13] [mg/L]	MIC [14] [mg/L]	MIC [15] [mg/L]	MIC [16] [mg/L]	inhibition zone (IZ) [28] [mm]	also measured
Cc1cc(C)n(-c2nnc3ncc(SC(C)C)n3n2)n1	13.3	3.5 (≈ 1.01 µg/mL)	221 (≈ 64 µg/mL)	221 (≈ 64 µg/mL)	256 (≈ 885 µM)	256 (≈ 885 µM)	256 (≈ 885 µM)	256 (≈ 885 µM)	512 (≈ 1770 µM)	512 (≈ 1770 µM)	512 (≈ 1770 µM)	512 (≈ 1770 µM)	512 (≈ 1770 µM)	512 (≈ 1770 µM)	512 (≈ 1770 µM)	1020 (≈ 3540 µM)	–	Activity [17]: inactive; Activity [18]: inactive; Activity [19]: inactive; Activity [20]: inactive; Activity [21]: inactive; Activity [22]: inactive; Activity [23]: inactive; Activity [24]: inactive; Activity [25]: inactive; Activity [26]: inactive; Activity [27]: inactive
Cc1cc(C)n(-c2nnc3ncc(Sc4ccccc4)n3n2)n1	–	3.1 (≈ 1 µg/mL)	99 (≈ 32 µg/mL)	61.8 (≈ 20 µg/mL)	> 64	> 64	> 64	> 64	> 64	> 64	> 64	> 64	> 64	> 64	> 64	> 64	11.5	Activity [29]: inactive; Activity [30]: inactive; Activity [31]: inactive; Activity [32]: inactive; Activity [33]: inactive; Activity [34]: inactive; Activity [35]: inactive; Activity [36]: inactive; Activity [37]: inactive; Activity [38]: inactive; Activity [39]: inactive
c1cn(-c2nnc3nccn3n2)cn1	12.8	134 (≈ 25 µg/mL)	171 (≈ 32 µg/mL)	134 (≈ 25 µg/mL)	32 (≈ 171 µM)	32 (≈ 171 µM)	32 (≈ 171 µM)	32 (≈ 171 µM)	32 (≈ 171 µM)	32 (≈ 171 µM)	32 (≈ 171 µM)	32 (≈ 171 µM)	32 (≈ 171 µM)	32 (≈ 171 µM)	32 (≈ 171 µM)	32 (≈ 171 µM)	–	Activity [40]: inactive; Activity [41]: inactive; Activity [42]: inactive; Activity [43]: inactive
CCCCCCCNc1nnc2ncc(Sc3ccccc3)n2n1	12	–	–	–	–	–	–	–	–	–	–	–	–	–	–	–	–	–
CCC(CCCO)Sc1cnc2nnc(-n3nc(C)cc3C)nn12 (stereo unspecified)	–	–	–	–	–	–	–	–	–	–	–	–	–	–	–	–	9.3	–
